# Source: ChEMBL document CHEMBL1821604, “Anticancer activity and cDNA microarray studies of a (RS)-1,2,3,5-tetrahydro-4,1-benzoxazepine-3-yl]-6-chloro-9H-purine, and an acyclic (RS)-O,N-acetalic 6-chloro-7H-purine” (Eur J Med Chem, 2011)
# Columns and labels:
# Type in all cases: functional
# HT-29 [1] = test: Upregulation of COL3A1 gene expression in human HT-29 cells at IC50 after 48 hrs by cDNA microarray technique relative to control
# MCF7 [2] = test: Down regulation of ATP1B4 gene expression in human MCF7 cells at IC50 after 48 hrs by cDNA microarray technique relative to control
# Summary of the method: (§1)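 8 × 10⁶ cells exposed 48 h to compound at its IC50 concentration; total RNA isolated with trizol/chloroform and RNeasy columns including on-column DNase step; RNA quantified by OD 260/280; DMSO-treated cultures as control.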
# MCF7 [3] = test: Down regulation of IL1F9 gene expression in human MCF7 cells at IC50 after 48 hrs by cDNA microarray technique relative to control
# Summary of the method: (§2)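 Cells (8 × 10⁶) were cultured in DMEM with 10% heat-inactivated FBS at 37 °C under 5% CO₂. They were exposed for 48 h to compound at its IC₅₀, with DMSO-treated parallel cultures as controls (final DMSO ≤0.1% v/v). Total RNA was isolated by trizol/chloroform phase separation, RNeasy column cleanup and on-column DNase, then quantified by OD260/OD280. Expression was profiled by cDNA microarray relative to control.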
# MCF7 [4] = test: Down regulation of PARK2 gene expression in human MCF7 cells at IC50 after 48 hrs by cDNA microarray technique relative to control
# MCF7 [5] = test: Down regulation of C21orf42 gene expression in human MCF7 cells at IC50 after 48 hrs by cDNA microarray technique relative to control; summary of the method: as §1
# HT-29 [6] = test: Down regulation of COL11A1 gene expression in human HT-29 cells at IC50 after 48 hrs by cDNA microarray technique relative to control; summary of the method: as §1
# HT-29 [7] = test: Down regulation of FLJ10786 gene expression in human HT-29 cells at IC50 after 48 hrs by cDNA microarray technique relative to control; summary of the method: as §2
# HT-29 [8] = test: Down regulation of SCD4 gene expression in human HT-29 cells at IC50 after 48 hrs by cDNA microarray technique relative to control
# HT-29 [9] = test: Down regulation of DNAJC5B gene expression in human HT-29 cells at IC50 after 48 hrs by cDNA microarray technique relative to control; summary of the method: as §2
# MCF7 [10] = test: Upregulation of ZNF141 gene expression in human MCF7 cells at IC50 after 48 hrs by cDNA microarray technique relative to control
# MCF7 [11] = test: Upregulation of SMARCA1 gene expression in human MCF7 cells at IC50 after 48 hrs by cDNA microarray technique relative to control
# MCF7 [12] = test: Upregulation of PTPNS1 gene expression in human MCF7 cells at IC50 after 48 hrs by cDNA microarray technique relative to control
# MCF7 [13] = test: Upregulation of NPAT gene expression in human MCF7 cells at IC50 after 48 hrs by cDNA microarray technique relative to control
# HT-29 [14] = test: Down regulation of POU6F1 gene expression in human HT-29 cells at IC50 after 48 hrs by cDNA microarray technique relative to control
# HT-29 [15] = test: Down regulation of SLC28A2 gene expression in human HT-29 cells at IC50 after 48 hrs by cDNA microarray technique relative to control
# MCF7 [16] = test: Upregulation of MGC2474 gene expression in human MCF7 cells at IC50 after 48 hrs by cDNA microarray technique relative to control
# MCF7 [17] = test: Upregulation of SPACA3 gene expression in human MCF7 cells at IC50 after 48 hrs by cDNA microarray technique relative to control
# MCF7 [18] = test: Upregulation of MGC32020 gene expression in human MCF7 cells at IC50 after 48 hrs by cDNA microarray technique relative to control
# MCF7 [19] = test: Down regulation of GLIPR1 gene expression in human MCF7 cells at IC50 after 48 hrs by cDNA microarray technique relative to control; summary of the method: as §2
# HT-29 [20] = test: Down regulation of ANP32D gene expression in human HT-29 cells at IC50 after 48 hrs by cDNA microarray technique relative to control; summary of the method: as §1
# HT-29 [21] = test: Down regulation of ANP32C gene expression in human HT-29 cells at IC50 after 48 hrs by cDNA microarray technique relative to control; summary of the method: as §1
# HT-29 [22] = test: Down regulation of FUS gene expression in human HT-29 cells at IC50 after 48 hrs by cDNA microarray technique relative to control; summary of the method: as §2
# HT-29 [23] = test: Down regulation of PRP19 gene expression in human HT-29 cells at IC50 after 48 hrs by cDNA microarray technique relative to control
# MCF7 [24] = test: Upregulation of ANKRD35 gene expression in human MCF7 cells at IC50 after 48 hrs by cDNA microarray technique relative to control
# MCF7 [25] = test: Upregulation of SCGB1D2 gene expression in human MCF7 cells at IC50 after 48 hrs by cDNA microarray technique relative to control
# MCF7 [26] = test: Upregulation of MRPL49 gene expression in human MCF7 cells at IC50 after 48 hrs by cDNA microarray technique relative to control
# MCF7 [27] = test: Upregulation of ERN1 gene expression in human MCF7 cells at IC50 after 48 hrs by cDNA microarray technique relative to control
# MCF7 [28] = test: Upregulation of OXSR1 gene expression in human MCF7 cells at IC50 after 48 hrs by cDNA microarray technique relative to control
# MCF7 [29] = test: Upregulation of LRRC48 gene expression in human MCF7 cells at IC50 after 48 hrs by cDNA microarray technique relative to control
# MCF7 [30] = test: Upregulation of GPR132 gene expression in human MCF7 cells at IC50 after 48 hrs by cDNA microarray technique relative to control
# MCF7 [31] = test: Down regulation of TMPRSS6 gene expression in human MCF7 cells at IC50 after 48 hrs by cDNA microarray technique relative to control
# MCF7 [32] = test: Down regulation of TDGF1 gene expression in human MCF7 cells at IC50 after 48 hrs by cDNA microarray technique relative to control
# MCF7 [33] = test: Down regulation of THC2441203 gene expression in human MCF7 cells at IC50 after 48 hrs by cDNA microarray technique relative to control
# HT-29 [34] = test: Upregulation of LAMP3 gene expression in human HT-29 cells at IC50 after 48 hrs by cDNA microarray technique relative to control
# HT-29 [35] = test: Upregulation of EGLN3 gene expression in human HT-29 cells at IC50 after 48 hrs by cDNA microarray technique relative to control
# HT-29 [36] = test: Down regulation of PRO1855 gene expression in human HT-29 cells at IC50 after 48 hrs by cDNA microarray technique relative to control
# HT-29 [37] = test: Down regulation of KELCHL gene expression in human HT-29 cells at IC50 after 48 hrs by cDNA microarray technique relative to control; summary of the method: as §2
# HT-29 [38] = test: Down regulation of POLE gene expression in human HT-29 cells at IC50 after 48 hrs by cDNA microarray technique relative to control
smiles,measurement,setting,value
COC(CN(c1ccccc1CO)S(=O)(=O)c1ccccc1[N+](=O)[O-])n1cnc2ncnc(Cl)c21 (racemic),fold change (FC),HT-29 [1],4.72
same,fold change (FC),MCF7 [2],-2.07
same,fold change (FC),MCF7 [3],-2.17
same,fold change (FC),MCF7 [4],-2.2
same,fold change (FC),MCF7 [5],-2.31
same,fold change (FC),HT-29 [6],-2.03
same,fold change (FC),HT-29 [7],-2.04
same,fold change (FC),HT-29 [8],-2.25
same,fold change (FC),HT-29 [9],-2.49
same,fold change (FC),MCF7 [10],4.04
same,fold change (FC),MCF7 [11],2.91
same,fold change (FC),MCF7 [12],2.89
same,fold change (FC),MCF7 [13],2.68
same,fold change (FC),HT-29 [14],-3.13
same,fold change (FC),HT-29 [15],-3.32
same,fold change (FC),MCF7 [16],2.23
same,fold change (FC),MCF7 [17],2.21
same,fold change (FC),MCF7 [18],2.09
same,fold change (FC),MCF7 [19],-2.12
O=C(OCC1c2ccccc2-c2ccccc21)N1CC(n2cnc3c(Cl)ncnc32)OCc2ccccc21 (racemic),fold change (FC),HT-29 [20],-2.8
same,fold change (FC),HT-29 [21],-2.81
same,fold change (FC),HT-29 [22],-2.99
same,fold change (FC),HT-29 [23],-3.33
same,fold change (FC),MCF7 [24],6.08
same,fold change (FC),MCF7 [25],6.02
same,fold change (FC),MCF7 [26],3.12
same,fold change (FC),MCF7 [27],2.81
same,fold change (FC),MCF7 [28],2.21
same,fold change (FC),MCF7 [29],2.18
same,fold change (FC),MCF7 [30],2.1
same,fold change (FC),MCF7 [31],-2.03
same,fold change (FC),MCF7 [32],-3
same,fold change (FC),MCF7 [33],-3.19
same,fold change (FC),HT-29 [34],2.91
same,fold change (FC),HT-29 [35],2.14
same,fold change (FC),HT-29 [36],-2
same,fold change (FC),HT-29 [37],-2.02
same,fold change (FC),HT-29 [38],-2.12
